Activity calls are given as the source filed them. The calls are words filed in the database; no cut-off is given here.
What was measured:
[1] = biological target: Epidermal growth factor receptor (Homo sapiens) (UniProt P00533); experiment: (§1) Inhibition of wild type human EGFR assessed as decrease in substrate phosphorylation using Srctide as substrate preincubated for 15 mins followed by substrate addition in presence of 1mM of ATP and measured after 45 mins by microplate reader analysis; details: time 60.0 min
How it was run: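 Wild-type EGFR at 800 ng/mL was preincubated 15 min with 1 µM compound in 100 mM HEPES pH 7.4, 0.003% Brij-35, 0.004% Tween-20, 1 mM DTT. Then 1 mM ATP, 1.5 µM Srctide, 10 mM MgCl2 and 10 mM MnCl2 were added for 45 min. Mobility-shift read.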

[2] = system: Epidermal growth factor receptor (Homo sapiens), P00533 [L858R]; experiment: Binding affinity to N-terminal His6-tagged human EGFR L858R mutant expressed in Sf9 cells at pH 7.4 assessed as covalent adduct at +277 Da formation at 0.3 to 1 uM incubated for 1 hrs by LC-MS analysis; details: dose 0.3-1 µM
How it was run: (§2)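 EGFR (694-1022) L858R or L858R/C775S as N-terminal His-GST fusions from Sf9 cells, purified by Ni affinity then SEC. Each protein at 0.5 mg/ml was incubated with compound (0.3, 1 or 3 µM) in 20 mM Tris-HCl pH 7.5, 150 mM NaCl, 1 mM TCEP, 5% glycerol, 1 h at room temperature. SDS was added to 1% final, samples boiled 95°C 10 min, then UHPLC-MS.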

[3] = system: Epidermal growth factor receptor (Homo sapiens), P00533 [L858R,C775S]; experiment: Binding affinity to N-terminal His6-tagged human EGFR L858R/C775S mutant expressed in Sf9 cells at pH 7.4 assessed as covalent adduct at +277 Da formation at 0.3 to 1 uM incubated for 1 hrs by LC-MS analysis; details: dose 0.3-1 µM; how it was run: as §2
[4] = biological target: T1, Epidermal growth factor receptor (Homo sapiens, UniProt P00533, C797S/L858R/T790M); experiment: as §1, with “N-terminal His6-tagged” for “wild type”, “EGFR L858R/T790M/C797S mutant expressed in Sf9 cells” for “EGFR”, “20” for “15”, “5uM” for “1mM”
[5] = biological target: T1, Epidermal growth factor receptor; experiment: as §1, with “N-terminal His6-tagged” for “wild type”, “EGFR L858R/T790M/C797S mutant expressed in Sf9 cells” for “EGFR”, “60” for “15”, “5uM” for “1mM”
[6] = biological target: T1, Epidermal growth factor receptor; experiment: as §1, with “N-terminal His6-tagged” for “wild type”, “EGFR L858R/T790M/C797S mutant expressed in Sf9 cells” for “EGFR”, “20” for “15”
How it was run: (§3)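 Compound in DMSO was preincubated 0, 20 or 60 min with 250 pg/µL EGFR_TM (residues 694-1022) in 20 mM HEPES pH 7.4, 5 mM MgCl2, 1 mM MnCl2, 0.003% Brij-35, 0.004% Tween-20, 2 mM DTT. […] EDTA stop; phosphorylation read by mobility-shift chip, ex 488/em 530 nm.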

[7] = biological target: T1, Epidermal growth factor receptor; experiment: as §1, with “N-terminal His6-tagged” for “wild type”, “EGFR L858R/T790M/C797S mutant expressed in Sf9 cells” for “EGFR”, “60” for “15”; how it was run: as §3
[8] = system: Epidermal growth factor receptor (Homo sapiens), P00533 [L858R]; experiment: Inhibition of human EGFR L858R mutant assessed as decrease in substrate phosphorylation using Srctide as substrate preincubated for 15 mins followed by substrate addition in presence of 1mM of ATP and measured after 45 mins by microplate reader analysis; details: time 60.0 min
How it was run: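 Panel format: compound at 1 µM final was preincubated 15 min with kinase in 20 mM HEPES pH 7.4, 5 mM MgCl2, 1 mM MnCl2, 0.003% Brij-35, 0.004% Tween-20, 2 mM DTT. ATP (1 mM) and Srctide (1.5 µM) were then added for 45 min. EDTA stop; mobility-shift read, ex 488/em 530 nm.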

[9] = biological target: T2, Tyrosine-protein kinase JAK3 (Homo sapiens) (UniProt P52333); experiment: Inhibition of human JAK3 assessed as decrease in substrate phosphorylation using Srctide as substrate preincubated for 15 mins followed by substrate addition in presence of 1mM of ATP and measured after 45 mins by microplate reader analysis; details: time 60.0 min
T2 sequence (whole entry): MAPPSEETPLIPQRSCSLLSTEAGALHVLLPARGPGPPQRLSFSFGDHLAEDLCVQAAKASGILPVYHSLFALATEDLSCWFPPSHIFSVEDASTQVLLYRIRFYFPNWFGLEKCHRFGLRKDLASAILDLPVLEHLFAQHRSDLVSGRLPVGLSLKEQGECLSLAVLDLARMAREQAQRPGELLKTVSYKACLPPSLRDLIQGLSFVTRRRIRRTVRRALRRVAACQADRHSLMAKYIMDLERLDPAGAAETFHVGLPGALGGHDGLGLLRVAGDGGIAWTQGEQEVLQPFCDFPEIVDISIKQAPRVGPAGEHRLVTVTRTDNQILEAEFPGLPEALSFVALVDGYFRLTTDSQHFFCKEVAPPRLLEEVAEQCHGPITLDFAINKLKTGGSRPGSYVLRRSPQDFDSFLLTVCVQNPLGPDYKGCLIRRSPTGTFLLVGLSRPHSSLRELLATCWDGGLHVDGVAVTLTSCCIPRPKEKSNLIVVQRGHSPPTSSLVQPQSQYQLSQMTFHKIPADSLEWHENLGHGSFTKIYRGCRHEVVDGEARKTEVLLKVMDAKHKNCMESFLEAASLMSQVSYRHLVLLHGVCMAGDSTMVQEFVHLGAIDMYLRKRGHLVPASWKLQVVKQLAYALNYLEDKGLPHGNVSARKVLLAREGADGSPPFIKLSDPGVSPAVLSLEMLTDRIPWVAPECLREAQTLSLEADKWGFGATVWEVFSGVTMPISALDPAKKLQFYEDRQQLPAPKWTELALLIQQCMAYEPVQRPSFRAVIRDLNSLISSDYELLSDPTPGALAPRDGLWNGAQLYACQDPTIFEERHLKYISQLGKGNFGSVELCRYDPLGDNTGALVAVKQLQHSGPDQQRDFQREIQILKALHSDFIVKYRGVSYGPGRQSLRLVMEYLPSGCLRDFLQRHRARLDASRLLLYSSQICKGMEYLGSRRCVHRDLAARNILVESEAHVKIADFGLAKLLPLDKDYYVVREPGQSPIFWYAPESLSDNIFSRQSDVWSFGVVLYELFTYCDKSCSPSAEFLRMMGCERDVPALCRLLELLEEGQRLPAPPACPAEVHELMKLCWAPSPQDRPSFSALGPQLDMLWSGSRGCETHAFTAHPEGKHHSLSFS
How it was run: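 JAK3 at 50 ng/mL was preincubated 15 min with 1 µM compound in 100 mM HEPES pH 7.4, 0.003% Brij-35, 0.004% Tween-20, 1 mM DTT. Then 1 mM ATP, 1.5 µM Srctide and 10 mM MgCl2 were added for 45 min. Mobility-shift read.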

- inhibition [1]: > 80%
- Activity [2]: inactive
- Activity [3]: Active
- IC50 [4]: 239 nM
- IC50 [5]: 167 nM
- IC50 [6]: 251 nM
- IC50 [7]: 150 nM
- inhibition [8]: > 80%
- inhibition [9]: 74.2%
Structure (SMILES): C=CC(=O)Nc1cc(-c2cn(C)c3ccccc23)ncn1

Reference: ChEMBL document CHEMBL5329221, “A covalent fragment-based strategy targeting a novel cysteine to inhibit activity of mutant EGFR kinase” (RSC Med Chem, 2023)
